Results on three compounds are retold here after ChEMBL document CHEMBL5385902, “Synthesis of urea and thiourea derivatives of C20-epi-aminosalinomycin and their activity against Trypanosoma brucei” (Eur J Med Chem, 2023).

Values after ≈ are worked out from the molar mass of the structure shown. Active and inactive are the calls of the source.

The nature of data set [1]: Cytotoxicity against human HL-60 cells assessed as cell killing incubated for 24 hrs by microscopic analysis. It counts as toxicity, cell-based. Particulars: read-out: MIC. The method in brief: (§1)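 Bloodstream-form T. brucei 427-221a seeded at 1 × 10^4 mL^-1 or HL-60 cells at 5 × 10^4 mL^-1 in Baltz medium with 16.7% heat-inactivated bovine serum, 0.9% DMSO, 10-fold dilutions 100 μM to 100 nM; 37 °C, 5% CO2. MIC, concentration killing all cells, determined microscopically. Possible values 100 μM down to […].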

The nature of data set [2]: Cytotoxicity against human HL-60 cells assessed as inhibition of cell growth incubated for 24 hrs and measured at 48 hrs following resazurin challenge by resazurin assay. The data set is classed as toxicity, cell-based. The gist of the method: (§2)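 Bloodstream-form T. brucei 427-221a (1 × 10^4 mL^-1) or HL-60 cells (5 × 10^4 mL^-1) in Baltz medium with 16.7% heat-inactivated bovine serum, 0.9% DMSO, 10-fold dilutions 100 μM to 100 nM; 37 °C, 5% CO2, 24 h. Resazurin then added, 48 h more; absorbance 570 nm, reference 630 nm. GI50 by linear interpolation; mean and SD of three independent experiments.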
In general terms: Resazurin is reduced to fluorescent resorufin, in cell work by metabolically active cells.

Data set [3] is described as follows: Selectivity index, ratio of GI50 for cytotoxicity against human HL60 cells to GI50 for Trypanocidal activity against bloodstream form of Trypanosoma brucei 427-221a. It counts as toxicity, cell-based. As to conditions: read-out: RatioGI50. The gist of the method:
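Ratio of HL-60 GI50 to T. brucei GI50. Both from the resazurin assay in Baltz medium with 16.7% heat-inactivated bovine serum and 0.9% DMSO, 10-fold dilutions 100 μM to 100 nM, 24 h then 48 h with resazurin. GI50 by linear interpolation, three independent experiments.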

In data set [4] the test system is Trypanosoma brucei. Kind of data set: Trypanocidal activity against bloodstream form of Trypanosoma brucei 427-221a assessed as inhibition of parasite growth incubated for 24 hrs and measured at 48 hrs following resazurin challenge by resazurin assay. The data set is classed as functional. Particulars: time 72 hrs. The gist of the method:
as §2

A short description of data set [5]: Selectivity index, ratio of MIC for cytotoxicity against human HL60 cells to MIC for Trypanocidal activity against bloodstream form of Trypanosoma brucei 427-221a. The data set is classed as toxicity, cell-based. Particulars: read-out: Selectivity Index.
Data set [6] concerns Trypanosoma brucei. The data set can be described thus: Trypanocidal activity against bloodstream form of Trypanosoma brucei 427-221a assessed as parasite killing incubated for 24 hrs by microscopic analysis. It counts as functional. The method in brief:
as §1

Data set [7] concerns Trypanosoma brucei. Kind of data set: Trypanocidal activity against bloodstream form of Trypanosoma brucei 427-221a assessed as increase in cell swelling activity at 100 uM measured every 10 min for 60 mins by light scattering method. The data set is classed as functional, organism-based. The method in brief: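 Light-scattering cell-volume assay. 1 × 10^7 bloodstream-form T. brucei 427-221a in 200 μL Baltz medium with 100 μM compound and 0.9% DMSO; controls with DMSO only. Absorbance at 490 nm read every 10 min for 60 min; falling absorbance indicates cell swelling. Rate constant k of the absorbance decrease derived. Means of three independent experiments.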

Data set [8] can be described thus: Lipophilicity, log P of the compound. It counts as physicochemical. As to conditions: octanol/water.

As to `CC[C@@H](C(=O)[C@@H](C)[C@@H](O)[C@H](C)[C@@H]1O[C@@H]([C@@H](CC)C(=O)O)CC[C@@H]1C)[C@H]1O[C@]2(C=C[C@@H](O)[C@]3(CC[C@@](C)([C@H]4CC[C@](O)(CC)[C@H](C)O4)O3)O2)[C@H](C)C[C@@H]1C` [SALINOMYCIN], the MCC at 24 h in data set [1] was found to be 100 µM. In addition, the 50% growth inhibitory concentration (GI50) (commonly the concentration at which growth is held to half of that of the control) at 72 h in data set [2] worked out at 20 µM. Further, the selectivity ratio was found to be 74.1 in data set [3] and 100 in data set [5]. Further, the GI50 in data set [4] turned out to be 0.27 µM. The MIC – broadly, the smallest concentration in the dilution series that meets the test's criterion for growth inhibition – in data set [6] worked out at 1 µM (≈ 0.751 µg/mL). The result in data set [7] was Active. Further, the lipophilicity (logP) (usually the decadic logarithm of the partition coefficient of the neutral form, usually between octanol and water) in data set [8] was above 6.2.
Take `CC[C@@H](C(=O)[C@@H](C)[C@@H](O)[C@H](C)[C@@H]1O[C@@H]([C@@H](CC)C(=O)O)CC[C@@H]1C)[C@H]1O[C@]2(C=C[C@H](NC(=S)Nc3ccccc3)[C@]3(CC[C@@](C)([C@H]4CC[C@](O)(CC)[C@H](C)O4)O3)O2)[C@H](C)C[C@@H]1C`: the MCC at 24 h in data set [1] came to 10 µM. Also, the concentration for 50% growth inhibition (GI50) at 72 h in data set [2] was 8.9 µM. The selectivity ratio came to 40.5 in data set [3] and 10 in data set [5]. In addition, the GI50 in data set [4] stood at 0.22 µM. The MIC in data set [6] turned out to be 1 µM (≈ 0.885 µg/mL). Besides, the outcome in data set [7] was Active.
As for `CC[C@@H](C(=O)[C@@H](C)[C@@H](O)[C@H](C)[C@@H]1O[C@@H]([C@@H](CC)C(=O)O)CC[C@@H]1C)[C@H]1O[C@]2(C=C[C@H](N)[C@]3(CC[C@@](C)([C@H]4CC[C@](O)(CC)[C@H](C)O4)O3)O2)[C@H](C)C[C@@H]1C`, the MCC at 24 h in data set [1] came out at 100 µM. Also, the GI50 at 72 h in data set [2] was 83.2 µM. The selectivity ratio in data set [3] is 25.2; in data set [5], 10. Besides, in data set [4], the GI50 came out at 3.3 µM. For the same compound, the MIC in data set [6] turned out to be 10 µM (≈ 7.5 µg/mL). For the same compound, the result in data set [7] was inactive.
